S1P4 antagonist: blocks the human S1P4 receptor. S1P4-expressing cells, antagonist mode, reporter read-out. hit rate 0.26% among 220,000. inhibition, % at 4.98 µM. O95977. AID 1510; in the data active = inhibition above about 29%
Pf gametocyte: inhibitors of late stage P. falciparum gametocyte viability; inhibition, % at 10.9 µM; P. falciparum stage V gametocytes, ATP luminescence, 24 h; hit rate 0.065% among 150,000;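 active = inhibition above the mean plus 3 SD of compounds within the control limits, set per campaign, cut at about 38% in these data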
S1P3 antagonist: antagonists of human S1P3 receptor; Q99500; CHO S1P3 NFAT-BLA reporter, FRET fluorescence, antagonist mode; inhibition, % at 4.98 µM; hit rate 0.27% among 170,000;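 active = inhibition above the plate cutoff, the mean inhibition of test wells on that plate plus 3 SD, cut at about 28% in these data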;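 also: cells challenged with S1P at its EC80 of 0.8 µM; blue over green emission ratio from cleaved BLA substrate after 4 h stimulation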
S1P4 ag: activates the human S1P4 receptor; O95977; S1P4-expressing cell line, agonist reporter assay; activation, % at 4.98 µM; hit rate 0.35% among 220,000; in the data active = activation above about 11%
Calb biofilm kill: mixture kills Candida albicans biofilm cells. C. albicans biofilm persisters + clotrimazole, fluorescence viability; primary screen in compound mixtures of four per well. inhibition, % at 7.6 µM. hit rate 0.02% among 120,000. AID 1242;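 active = inhibition above 30.3% in the primary screen of four-compound pools, then above 30% when the compound was retested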;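 also: compounds exposed to preformed 24 h biofilms for 48 h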
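Assay system: C. albicans biofilms / Medium: RPMI/MOPS medium, pH 7.0 / Schedule: biofilm formation 24 h, compound exposure 48 h, 37 °C / Measured by: Alamar Blue fluorescence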
S1P4 ag conf: confirmation of human S1P4 receptor agonists; shares compounds with S1P4 ag; S1P4 agonist cell-based reporter assay; activation, % at 4.98 µM; hit rate 7% among 740; in the data active = activation above about 12%
S1P1 ag: human S1P1 agonism as S1P4 agonist counter-screen. hit rate 4% among 740. shares compounds with S1P4 ag. AID 1563. S1P1 agonist cell-based assay, activation. activation, % at 4.98 µM; in the data active = activation above about 21%
Target sequence (P21453 whole entry, looked up): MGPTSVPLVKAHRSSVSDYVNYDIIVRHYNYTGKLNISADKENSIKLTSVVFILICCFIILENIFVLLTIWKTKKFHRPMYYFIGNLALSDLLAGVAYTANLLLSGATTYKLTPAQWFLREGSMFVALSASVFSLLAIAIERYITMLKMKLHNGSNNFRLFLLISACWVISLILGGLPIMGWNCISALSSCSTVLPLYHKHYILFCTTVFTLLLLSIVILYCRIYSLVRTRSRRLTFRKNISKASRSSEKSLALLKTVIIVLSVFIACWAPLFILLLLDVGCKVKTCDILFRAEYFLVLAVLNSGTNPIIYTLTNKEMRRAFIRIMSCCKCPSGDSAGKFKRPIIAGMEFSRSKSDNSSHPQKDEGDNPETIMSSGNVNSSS
S1P4 antag conf: human S1P4 antagonism, confirmation. shares compounds with S1P4 antagonist. S1P4-expressing cell line, antagonist mode, reporter read-out. inhibition, % at 4.98 µM. hit rate 71% among 520. AID 1524; in the data active = inhibition above about 30%
S1P1 antag: human S1P1 antagonism as S1P4 antagonist counter-screen; cell-based S1P1 antagonist counterscreen, inhibition; hit rate 37% among 520; inhibition, % at 4.98 µM; shares compounds with S1P4 antagonist; in the data active = inhibition above about 40%;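 also: receptor stimulated with S1P near its EC80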
Numbers stand for hits; n = inactive; x = not tested or not shown. Rows were chosen to be rich in hits. Some 0.77% of all compounds tested hit in one or more screens of this group.

SMILES	S1P4 antagonist	Pf gametocyte	S1P3 antagonist	S1P4 ag	Calb biofilm kill	S1P4 antag conf	S1P1 antag	others
Cc1cc(N(CCCl)CCCl)ccc1/C=N/N=C(\N)c1cnccn1	x	n	x	x	x	x	x
C[C@@H]1C2C[C@@]34COC(=O)C3=CC=C[C@H]4[C@@]13C[C@H](c1ccoc1)O[C@@H]3O2	n	x	n	n	n	x	x
O=c1[nH]sc2cc(F)ccc12	30.7	n	n	n	n	90.7	45.8
COC(=O)C[C@]1(C(=O)OC)CN(C#N)N(c2ccc(Cl)cc2)C12c1ccccc1-c1ccccc12	55.4	x	x	n	n	120.1	87.5
C[n+]1ccc(-c2ccncc2)cc1	n	n	n	11.5	x	x	x	S1P4 ag conf=n;S1P1 ag=n
C=CCn1c(O)c(C(C)=O)c(=O)[nH]c1=O (tested in a mixture with another compound)	n	n	n	n	n	x	x
O=C(NC1CONC1=O)OCC(Cl)(Cl)Cl (stereo not drawn)	n	n	n	n	n	x	x
C[C@@H]1O[C@@H](O[C@H]2C[C@@H](O)[C@]3(CO)[C@H]4[C@H](O)C[C@]5(C)[C@@H](C6=CC(=O)OC6)CC[C@]5(O)[C@@H]4CC[C@]3(O)C2)[C@H](O)[C@H](O)[C@H]1O	32.5	x	n	n	n	58.5	n
CCCCn1c(=O)c(C(=O)Nc2ccsc2C(=O)OC)c(O)c2ccccc21	n	n	n	n	n	x	x
COC(=O)[C@@H]1[C@@H](C(=O)OC)C2(c3ccccc3-c3ccccc32)N(c2ccc(Cl)cc2)N1C#N	n	n	x	n	n	x	x
